pIC50, pKi: −log10 of the molar value.
Tests used:
[1] = target: Prostaglandin E2 receptor EP2 subtype (Mus musculus, UniProt Q62053); assay: Displacement of [3H]PGE2 from mouse prostaglandin EP2 receptor expressed in CHO cells after 60 mins by liquid scintillation counting; format: cell-based
Method in brief: (§1)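 Membranes came from CHO cells stably expressing mEP1, EP2, EP3 or EP4. They were incubated with 2.5 nM [3H]PGE2 and graded test concentrations in 10 mM KH2PO4–KOH (1 mM EDTA, 10 mM MgCl2, 100 mM NaCl, pH 6.0) at room temperature, 20 min for EP1 and 60 min for EP2–4. Reactions were filtered on GF/B, washed with ice-cold buffer, and counted by scintillation. IC50 came by regression, with Ki via Cheng–Prusoff.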

[2] = target: T1, Prostaglandin E2 receptor EP3 subtype (Mus musculus, UniProt P30557); assay: Displacement of [3H]PGE2 from mouse prostaglandin EP3alpha receptor expressed in CHO cells after 60 mins by liquid scintillation counting; format: cell-based; method in brief: as §1
T1 sequence (P30557 whole entry): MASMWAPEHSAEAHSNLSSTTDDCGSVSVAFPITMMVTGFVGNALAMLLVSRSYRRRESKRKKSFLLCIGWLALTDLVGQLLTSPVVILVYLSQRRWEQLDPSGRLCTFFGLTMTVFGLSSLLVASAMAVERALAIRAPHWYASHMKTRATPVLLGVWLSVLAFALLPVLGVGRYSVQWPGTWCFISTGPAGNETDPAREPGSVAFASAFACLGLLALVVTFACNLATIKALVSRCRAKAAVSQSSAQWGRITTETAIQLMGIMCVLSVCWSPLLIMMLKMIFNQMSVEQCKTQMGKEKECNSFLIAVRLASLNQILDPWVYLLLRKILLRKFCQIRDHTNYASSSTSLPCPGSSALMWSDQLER

[3] = target: Prostaglandin E2 receptor EP4 subtype (Mus musculus, UniProt P32240); assay: Displacement of [3H]PGE2 from mouse prostaglandin EP4 receptor expressed in CHO cells after 60 mins by liquid scintillation counting; format: cell-based; method in brief: as §1
Prostaglandin E2 receptor EP4 subtype, sequence (P32240 whole entry): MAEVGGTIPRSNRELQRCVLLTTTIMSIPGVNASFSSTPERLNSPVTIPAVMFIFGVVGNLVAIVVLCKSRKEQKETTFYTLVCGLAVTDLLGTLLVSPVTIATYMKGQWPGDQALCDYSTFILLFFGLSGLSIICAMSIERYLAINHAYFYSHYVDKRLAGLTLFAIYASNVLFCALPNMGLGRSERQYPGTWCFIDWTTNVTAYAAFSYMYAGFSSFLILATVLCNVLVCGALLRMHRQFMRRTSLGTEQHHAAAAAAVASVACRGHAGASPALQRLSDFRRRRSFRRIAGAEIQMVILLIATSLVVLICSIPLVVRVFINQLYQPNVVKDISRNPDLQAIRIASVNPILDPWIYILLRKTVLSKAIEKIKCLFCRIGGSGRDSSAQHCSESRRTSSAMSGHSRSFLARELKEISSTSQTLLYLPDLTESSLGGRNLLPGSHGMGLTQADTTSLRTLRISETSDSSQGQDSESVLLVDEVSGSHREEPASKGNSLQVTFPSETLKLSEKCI

[4] = target: T2, Prostaglandin D2 receptor (Mus musculus, UniProt P70263); assay: Displacement of [3H]PGD2 from mouse prostanoid DP receptor expressed in CHO cells after 20 mins by liquid scintillation counting
T2 sequence (P70263 whole entry): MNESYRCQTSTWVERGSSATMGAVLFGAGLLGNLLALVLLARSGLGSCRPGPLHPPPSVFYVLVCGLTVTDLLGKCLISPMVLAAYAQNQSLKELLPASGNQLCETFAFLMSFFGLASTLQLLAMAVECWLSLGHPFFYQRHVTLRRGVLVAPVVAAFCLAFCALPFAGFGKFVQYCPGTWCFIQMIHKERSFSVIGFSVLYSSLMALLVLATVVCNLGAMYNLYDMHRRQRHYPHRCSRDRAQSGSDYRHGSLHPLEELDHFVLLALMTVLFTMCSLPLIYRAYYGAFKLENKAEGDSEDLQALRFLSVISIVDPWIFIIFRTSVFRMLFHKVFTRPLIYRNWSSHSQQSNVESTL

[5] = target: T3, Prostaglandin E2 receptor EP1 subtype (Mus musculus, UniProt P35375); assay: Displacement of [3H]PGE2 from mouse prostaglandin EP1 receptor expressed in CHO cells after 20 mins by liquid scintillation counting
T3 sequence (P35375 whole entry): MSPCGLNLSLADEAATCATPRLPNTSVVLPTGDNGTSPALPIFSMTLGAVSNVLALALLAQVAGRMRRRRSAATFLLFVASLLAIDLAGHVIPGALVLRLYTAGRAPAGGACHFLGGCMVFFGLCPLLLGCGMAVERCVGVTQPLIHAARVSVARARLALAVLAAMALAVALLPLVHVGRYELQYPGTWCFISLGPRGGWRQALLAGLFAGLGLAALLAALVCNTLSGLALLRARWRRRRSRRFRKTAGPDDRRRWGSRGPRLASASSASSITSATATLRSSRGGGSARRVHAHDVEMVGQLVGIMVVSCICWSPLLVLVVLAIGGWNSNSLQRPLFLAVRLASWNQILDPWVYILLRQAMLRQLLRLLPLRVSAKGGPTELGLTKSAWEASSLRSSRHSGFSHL

[6] = target: Prostacyclin receptor (Homo sapiens, UniProt P43119); assay: Displacement of [3H]Iloprost from human prostanoid IP receptor expressed in CHO cells after 30 mins by liquid scintillation counting
Prostacyclin receptor, sequence (P43119 whole entry): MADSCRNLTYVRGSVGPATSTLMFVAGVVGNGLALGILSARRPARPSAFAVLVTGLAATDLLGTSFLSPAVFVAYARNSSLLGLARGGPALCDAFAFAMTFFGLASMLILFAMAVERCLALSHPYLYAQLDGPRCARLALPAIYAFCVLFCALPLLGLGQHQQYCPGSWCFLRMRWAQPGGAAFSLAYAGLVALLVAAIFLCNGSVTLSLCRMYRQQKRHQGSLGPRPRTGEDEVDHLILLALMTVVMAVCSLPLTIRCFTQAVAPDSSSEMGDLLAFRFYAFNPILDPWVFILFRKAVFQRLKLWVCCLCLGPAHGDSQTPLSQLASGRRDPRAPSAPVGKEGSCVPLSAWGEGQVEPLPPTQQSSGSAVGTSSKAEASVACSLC

[7] = target: T2, Prostaglandin D2 receptor; assay: Antagonist activity at mouse prostanoid DP receptor expressed in CHO cells assessed as inhibition of PGD2-induced intracellular cAMP production; format: functional, cell-based
Method in brief: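 CHO-mDP cells were seeded at 1×10^5 cells/well and grown 2 days. They were preincubated about 10 min at 37 °C in MEM with 2 µM diclofenac, then about 10 min in MEM with 0.1% BSA, 1 mM IBMX and 2 µM diclofenac. Test compounds at various concentrations plus 10 nM PGD2 were then added for 10 min at 37 °C. Reactions were stopped with 10% TCA, extracted with tri-n-octylamine/chloroform, and cAMP was measured by EIA.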

[8] = target: Prostaglandin F2-alpha receptor (Mus musculus, UniProt P43117); assay: Displacement of [3H]PGF2alpha from mouse prostanoid FP receptor expressed in CHO cells after 60 mins by liquid scintillation counting; format: cell-based
Prostaglandin F2-alpha receptor, sequence (P43117 whole entry): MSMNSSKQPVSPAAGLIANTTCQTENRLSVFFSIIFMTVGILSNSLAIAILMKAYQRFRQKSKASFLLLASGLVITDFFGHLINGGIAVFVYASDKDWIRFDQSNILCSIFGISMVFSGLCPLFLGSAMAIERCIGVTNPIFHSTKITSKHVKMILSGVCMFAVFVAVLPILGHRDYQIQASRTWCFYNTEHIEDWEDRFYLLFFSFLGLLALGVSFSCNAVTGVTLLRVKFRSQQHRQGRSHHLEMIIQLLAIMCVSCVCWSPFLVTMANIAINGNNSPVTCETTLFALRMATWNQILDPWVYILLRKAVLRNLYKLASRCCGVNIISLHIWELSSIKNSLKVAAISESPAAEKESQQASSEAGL
Method in brief: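 CHO-mFP membranes were incubated with 2.5 nM [3H]PGF2α and varied test concentrations in 10 mM KH2PO4–KOH, 1 mM EDTA, 10 mM MgCl2, 100 mM NaCl, pH 6.0, for 60 min at room temperature. Samples were then filtered on GF/B, washed with ice-cold phosphate/NaCl buffer, and counted by scintillation. IC50 came from the regression curve, and Ki = IC50/(1+[L]/Kd).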

[9] = target: T4, Thromboxane A2 receptor (Homo sapiens, UniProt P21731); assay: Displacement of [3H]-SQ29548 from human prostanoid TP receptor expressed in CHO cells after 30 mins by liquid scintillation counting
T4 sequence (P21731 whole entry): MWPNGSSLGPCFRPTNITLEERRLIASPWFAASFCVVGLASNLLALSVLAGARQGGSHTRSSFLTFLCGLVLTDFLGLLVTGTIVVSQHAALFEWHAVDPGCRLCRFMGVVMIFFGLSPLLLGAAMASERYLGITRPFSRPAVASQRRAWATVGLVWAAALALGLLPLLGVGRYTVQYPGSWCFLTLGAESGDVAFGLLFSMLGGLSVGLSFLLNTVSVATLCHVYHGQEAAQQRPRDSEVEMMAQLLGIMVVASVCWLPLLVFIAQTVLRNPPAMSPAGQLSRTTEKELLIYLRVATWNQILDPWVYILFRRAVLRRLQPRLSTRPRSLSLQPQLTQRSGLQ

[10] = AUC (infinity) in rat at 1 mg/kg, iv; format: ADME, organism-based; parameters: time infinity, dose 1 mg/kg, route intravenous; conditions: plasma
Method in brief: (§2)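 Fasted male rats (n = 3) received 1 mg/kg iv or 10 mg/kg po. Jugular vein blood was drawn with a heparinized syringe at pre-dose and 2 (iv only), 5, 15 and 30 min, and 1, 2, 4, 6 and 8 h. Plasma was obtained by centrifugation at 4 °C and stored at −80 °C. AUC, Cmax, T1/2, Vss and CL came from the plasma concentration–time course. BA was derived from dose-normalized AUCpo/AUCiv.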

[11] = AUC (infinity) in rat at 10 mg/kg, po; format: ADME, organism-based; parameters: time infinity, dose 10 mg/kg, route oral; conditions: plasma; method in brief: as §2
[12] = Total clearance in rat at 1 mg/kg, iv; format: ADME, organism-based; parameters: dose 1 mg/kg, route intravenous; conditions: in vivo; method in brief: as §2
[13] = Cmax in rat at 10 mg/kg, po; format: ADME, organism-based; parameters: dose 10 mg/kg, route oral; conditions: in vivo; method in brief: as §2
[14] = Half life in rat at 1 mg/kg, iv; format: ADME, organism-based; parameters: dose 1 mg/kg, route intravenous; conditions: in vivo; method in brief: as §2
[15] = Half life in rat at 10 mg/kg, po; format: ADME, organism-based; parameters: dose 10 mg/kg, route oral; conditions: in vivo; method in brief: as §2
[16] = Volume of distribution at steady state in rat at 1 mg/kg, iv; format: ADME, organism-based; parameters: dose 1 mg/kg, route intravenous; conditions: in vivo, read-out: Vdss; method in brief: as §2
[17] = Oral bioavailability in rat at 10 mg/kg; format: ADME, organism-based; conditions: in vivo; method in brief: as §2

Prostaglandin E2 receptor EP2 subtype, sequence (Q62053 whole entry): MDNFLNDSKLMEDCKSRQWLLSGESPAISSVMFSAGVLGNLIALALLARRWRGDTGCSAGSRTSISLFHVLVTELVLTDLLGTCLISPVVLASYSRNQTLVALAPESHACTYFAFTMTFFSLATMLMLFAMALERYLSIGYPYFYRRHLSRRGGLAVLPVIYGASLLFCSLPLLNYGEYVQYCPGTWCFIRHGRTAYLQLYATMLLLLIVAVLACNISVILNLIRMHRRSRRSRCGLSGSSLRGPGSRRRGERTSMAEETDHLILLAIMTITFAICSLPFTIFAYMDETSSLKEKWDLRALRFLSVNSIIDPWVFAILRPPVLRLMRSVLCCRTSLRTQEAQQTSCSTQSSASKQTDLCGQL

Row | Structure (SMILES) | pKi [2] | pKi [3] | pKi [4] | pKi [5] | pKi [6] | pIC50 [7] | also measured
1 | CN1C[C@@H](COc2ccc(S(=O)(=O)Nc3cccc(CC(=O)O)c3)cc2)Oc2ccccc21 | 6.68 | 6.85 | 6.37 | 5.57 | 5.34 |  | pKi [1]: 5.64
2 | CN1C[C@@H](COc2ccc(NC(=O)c3cccc(CC(=O)O)c3)cc2)Oc2ccccc21 | < 5.00 | < 5.00 | 5.28 | < 5.00 | < 5.00 |  | pKi [1]: 5.46
3 | CN1C[C@@H](COc2ccc(C(=O)N(C)c3cccc(CC(=O)O)c3)cc2)Oc2ccccc21 | 5.77 | < 5.00 | 6.12 | < 5.00 | < 5.00 |  | pKi [1]: 5.28
4 | CCN(C(=O)c1ccc(OC[C@@H]2CN(C)c3ccccc3O2)cc1)c1cccc(CC(=O)O)c1 | 6.15 | < 5.00 | 6.11 | 5.89 | 5.54 |  | pKi [1]: < 5.00
5 | Cc1cc(OC[C@@H]2CN(C)c3ccccc3O2)ccc1C(=O)Nc1cccc(CC(=O)O)c1 | < 5.00 | < 5.00 | 7.74 | < 5.00 | 5.44 | 8.48 | pKi [8]: < 5.00; pKi [9]: < 5.00
6 | CN1C[C@@H](COc2ccc(C(=O)Nc3cccc(CC(=O)O)c3)c(Cl)c2)Oc2ccccc21 |  |  | 7.80 |  |  | 7.70 | 
7 | Cc1cc(OC[C@@H]2CN(C)c3ccccc3O2)ccc1C(=O)Nc1cccc(CC(=O)O)c1C |  |  | 7.23 |  |  | 7.55 | 
8 | Cc1cc(CC(=O)O)cc(NC(=O)c2ccc(OC[C@@H]3CN(C)c4ccccc4O3)cc2C)c1 | < 5.00 | 6.17 | 8.08 | < 5.00 | 5.46 | 8.47 | pKi [1]: 7.21; pKi [8]: < 5.00; pKi [9]: < 5.00
9 | Cc1ccc(NC(=O)c2ccc(OC[C@@H]3CN(C)c4ccccc4O3)cc2C)cc1CC(=O)O |  |  | 7.96 |  |  | 8.21 | 
10 | Cc1cc(OC[C@@H]2CN(C)c3ccccc3O2)ccc1C(=O)Nc1cc(CC(=O)O)ccc1Cl |  |  | 8.11 |  |  |  | 
11 | Cc1cc(OC[C@@H]2CN(C)c3ccccc3O2)ccc1C(=O)Nc1cc(CC(=O)O)ccc1F |  |  | 7.72 |  |  | 8.74 | 
12 | Cc1cc(OC[C@@H]2CN(C)c3ccccc3O2)ccc1C(=O)Nc1cc(F)cc(CC(=O)O)c1 |  |  | 8.13 |  |  | 8.25 | 
13 | Cc1cc(OC[C@@H]2CN(C)c3ccccc3O2)ccc1C(=O)Nc1ccc(F)c(CC(=O)O)c1 |  |  | 7.82 |  |  | 8.92 | 
14 | COc1ccc(NC(=O)c2ccc(OC[C@@H]3CN(C)c4ccccc4O3)cc2C)cc1CC(=O)O |  |  | 7.62 |  |  | 7.70 | 
15 | Cc1ccc(CC(=O)O)cc1NC(=O)c1ccc(OC[C@@H]2CN(C)c3ccccc3O2)cc1Cl |  |  | 7.59 |  |  | 8.22 | 
16 | Cc1cc(CC(=O)O)cc(NC(=O)c2ccc(OC[C@@H]3CN(C)c4ccccc4O3)cc2Cl)c1 |  |  | 7.92 |  |  | 8.27 | 
17 | Cc1ccc(NC(=O)c2ccc(OC[C@@H]3CN(C)c4ccccc4O3)cc2Cl)cc1CC(=O)O |  |  | 7.77 |  |  | 8.41 | 
18 | CN1C[C@@H](COc2ccc(C(=O)Nc3cc(CC(=O)O)ccc3Cl)c(Cl)c2)Oc2ccccc21 | < 5.00 | < 5.00 | 7.89 | 5.18 | 5.80 | 8.37 | pKi [1]: 7.36; pKi [8]: < 5.00; pKi [9]: < 5.00
19 | CN1C[C@@H](COc2ccc(C(=O)Nc3ccc(F)c(CC(=O)O)c3)c(Cl)c2)Oc2ccccc21 |  |  | 7.60 |  |  | 7.30 | 
20 | COc1ccc(NC(=O)c2ccc(OC[C@@H]3CN(C)c4ccccc4O3)cc2Cl)cc1CC(=O)O |  |  | 7.44 |  |  | 7.39 | 
21 | Cc1cc2c(CC(=O)O)cccc2n1C(=O)c1ccc(OC[C@@H]2CN(C)c3ccccc3O2)cc1 |  |  |  |  |  |  | AUC(0-inf) [10]: 7200 ng·h/mL; AUC(0-inf) [11]: 24300 ng·h/mL; clearance [12]: 2.4 mL/min/kg; Cmax [13]: 3500 ng/mL; half-life [14]: 9.8 h; half-life [15]: 5.4 h; Vd [16]: 1.8 L/kg; bioavailability [17]: 34%

From ChEMBL document CHEMBL1817571, “Design and synthesis of new prostaglandin D₂ receptor antagonists” (Bioorg Med Chem, 2011)
